Measured values gathered from unrelated publications.
Each line is one published result; the experiments were not run side by side.

| Compound | test system | conditions | concentration |
| --- | --- | --- | --- |
| Cc1nc2ccc(OCc3ccc(C(F)(F)F)cc3)cc2[nH]1 | male BALB/c mouse, brain | oral, 10 mg/kg, 4 h | 2000 ng/g |
| CC(C)c1cc(C(=O)NCCN)c2cnn(C(C)C)c2n1 | female BALB/c mouse, plasma | intraperitoneal, 50 mg/kg, 15 min | 2010 ng/mL |
| CC1(C)NC(=O)N(c2ccc(F)c(S(C)(=O)=O)c2)C1=O | male Swiss mouse, plasma | oral, 100 mg/kg, 48 h | 20 ng/mL |
| CC(C)n1ncc2c(C(=O)NCC3(C)CNC3)cc(C3CC3)nc21 | female BALB/c mouse, plasma | intraperitoneal, 50 mg/kg, 8 h | 240 ng/mL |
| CC(C)(C)S(=O)(=O)c1cc2c(Nc3ccc4scnc4c3)ncnc2cc1OCCOP(=O)(O)O | BALB/c mouse, plasma | oral, 10 mg/kg, 6 h | 21 ng/mL |
| OCc1nc2ccc(NCc3ccc(C(F)(F)F)cc3)cc2[nH]1 | male BALB/c mouse, brain | oral, 10 mg/kg, 6 h | 227 ng/g |
| O=C1CCC(N2Cc3cc(C4CCN(Cc5ccccc5)CC4)ccc3C2=O)C(=O)N1 (centres unmarked) | male CD-1 mouse, plasma | oral, 3 mg/kg, 4.98 min | 49.6 ng/mL |
| O=Cc1cc2c(cc1F)C(=O)N(C1CCC(=O)NC1=O)C2 (centres unmarked) | male CD-1 mouse, plasma | intravenous, 1 mg/kg, 1.02 min | 17.2 ng/mL |
| Cc1ccc2c(c1)C(=O)[C@]1(O)CCN(c3ccc4nc(C)ccc4c3)C1=N2 | mouse, plasma | subcutaneous, 10 mg/kg, 30 min | 2500 nM |
| O=C1CCC(N2Cc3cc(CO)c(F)cc3C2=O)C(=O)N1 (centres unmarked) | male CD-1 mouse, plasma | intravenous, 1 mg/kg, 4 h | 1.7 ng/mL |
| CCOC(=O)c1c(NC(=O)CNC(C)C)sc2c1CCCCC2 | male mouse, brain | intraperitoneal, 100 mg/kg, 30 min | 15800 ng/g |
| CN(C)C(=O)c1cc2cnc(Nc3ccc(-c4ccc5c(=O)cc(N6CCOCC6)oc5c4)cc3)nc2n1C1CCCC1 | BALB/c mouse, brain | oral, 20 mg/kg, 24 h, single dose | 5.3 ng/g |
| CC1(C)NC(=O)N(c2ccc(F)c(Br)c2)C1=O | male Swiss mouse, plasma | oral, 100 mg/kg, 1 h | 29700 ng/mL |
| NCc1cc2c(cc1F)C(=O)N(C1CCC(=O)NC1=O)C2 (centres unmarked) | male CD-1 mouse, plasma | intravenous, 1 mg/kg, 4 h | 2.8 ng/mL |
